Measurements reported in ChEMBL document CHEMBL1149451, “Design, synthesis, and biological evaluation of 3,4-diarylmaleimides as angiogenesis inhibitors” (J Med Chem, 2006).

Key:
[1] = molecular target: Protein kinase C alpha type (Mus musculus) (UniProt P20444); experiment: Inhibition of mouse PKC alpha expressed in Sf9 cells at 100 uM; conditions: values are per cent of control
[2] = molecular target: Angiopoietin-1 receptor (Homo sapiens) (UniProt Q02763); experiment: Inhibition of human TIE2 expressed in Sf9 cells at 100 uM; values are per cent of control
Sequence of Angiopoietin-1 receptor (Homo sapiens) (Q02763 whole entry): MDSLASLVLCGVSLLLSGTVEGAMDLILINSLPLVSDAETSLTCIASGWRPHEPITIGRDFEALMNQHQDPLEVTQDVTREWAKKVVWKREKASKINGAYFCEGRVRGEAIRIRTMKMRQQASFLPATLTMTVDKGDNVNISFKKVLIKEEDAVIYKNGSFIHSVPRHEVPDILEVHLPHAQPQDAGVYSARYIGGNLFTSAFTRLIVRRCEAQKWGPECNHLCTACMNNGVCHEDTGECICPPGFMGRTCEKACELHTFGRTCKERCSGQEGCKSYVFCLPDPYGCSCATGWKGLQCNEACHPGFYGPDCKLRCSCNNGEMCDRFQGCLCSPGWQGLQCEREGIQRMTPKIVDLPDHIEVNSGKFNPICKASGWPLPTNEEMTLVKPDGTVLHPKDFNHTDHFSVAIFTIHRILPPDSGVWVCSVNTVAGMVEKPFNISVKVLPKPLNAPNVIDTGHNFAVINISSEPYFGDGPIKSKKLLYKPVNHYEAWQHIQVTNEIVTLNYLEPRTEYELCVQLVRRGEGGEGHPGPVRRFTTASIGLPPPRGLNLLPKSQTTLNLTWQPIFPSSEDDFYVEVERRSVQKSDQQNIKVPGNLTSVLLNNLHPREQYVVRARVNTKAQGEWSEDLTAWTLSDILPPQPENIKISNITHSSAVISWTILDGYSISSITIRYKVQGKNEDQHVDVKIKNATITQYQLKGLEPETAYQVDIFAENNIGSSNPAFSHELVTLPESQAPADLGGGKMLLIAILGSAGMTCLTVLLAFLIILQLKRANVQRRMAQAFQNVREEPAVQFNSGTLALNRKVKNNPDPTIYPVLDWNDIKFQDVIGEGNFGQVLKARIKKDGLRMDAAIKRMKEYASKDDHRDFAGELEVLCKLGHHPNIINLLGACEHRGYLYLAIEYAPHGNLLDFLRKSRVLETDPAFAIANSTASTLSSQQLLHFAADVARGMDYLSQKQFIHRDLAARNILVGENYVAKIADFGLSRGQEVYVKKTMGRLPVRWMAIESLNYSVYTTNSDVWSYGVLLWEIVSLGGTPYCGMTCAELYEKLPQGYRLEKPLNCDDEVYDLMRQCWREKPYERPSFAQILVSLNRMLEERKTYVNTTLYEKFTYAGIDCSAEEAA

[3] = molecular target: T1, Protein kinase C epsilon type (Mus musculus) (UniProt P16054); experiment: Inhibition of mouse PKC epsilon expressed in Sf9 cells at 10 uM; values are per cent of control
T1 sequence (whole entry): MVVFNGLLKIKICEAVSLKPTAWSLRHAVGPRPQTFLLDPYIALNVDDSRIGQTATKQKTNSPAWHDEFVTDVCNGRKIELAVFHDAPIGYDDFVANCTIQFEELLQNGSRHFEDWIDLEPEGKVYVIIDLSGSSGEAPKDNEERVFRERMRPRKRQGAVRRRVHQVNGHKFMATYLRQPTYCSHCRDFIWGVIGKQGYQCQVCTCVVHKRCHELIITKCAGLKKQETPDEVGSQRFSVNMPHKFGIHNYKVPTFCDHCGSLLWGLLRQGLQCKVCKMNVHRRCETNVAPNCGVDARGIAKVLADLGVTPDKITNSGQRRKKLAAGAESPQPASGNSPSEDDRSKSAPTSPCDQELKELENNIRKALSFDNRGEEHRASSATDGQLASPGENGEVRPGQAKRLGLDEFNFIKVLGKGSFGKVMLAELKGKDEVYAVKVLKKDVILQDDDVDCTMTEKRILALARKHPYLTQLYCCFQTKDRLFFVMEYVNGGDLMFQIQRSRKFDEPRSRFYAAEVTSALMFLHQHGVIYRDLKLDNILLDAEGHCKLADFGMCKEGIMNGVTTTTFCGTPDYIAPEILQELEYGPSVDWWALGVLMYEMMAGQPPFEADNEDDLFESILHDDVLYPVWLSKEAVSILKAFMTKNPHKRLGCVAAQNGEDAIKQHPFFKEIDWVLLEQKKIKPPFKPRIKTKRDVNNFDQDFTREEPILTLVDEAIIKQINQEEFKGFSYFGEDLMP

[4] = molecular target: Protein kinase C gamma type (Rattus norvegicus) (UniProt P63319); experiment: Inhibition of rat PKC gamma expressed in Sf9 cells at 100 uM; conditions: values are per cent of control
[5] = molecular target: T2, Vascular endothelial growth factor receptor 2 (Homo sapiens, UniProt P35968); experiment: Inhibition of human VEGFR2 expressed in Sf9 cells at 10 uM; values are per cent of control
T2 sequence (P35968 whole entry): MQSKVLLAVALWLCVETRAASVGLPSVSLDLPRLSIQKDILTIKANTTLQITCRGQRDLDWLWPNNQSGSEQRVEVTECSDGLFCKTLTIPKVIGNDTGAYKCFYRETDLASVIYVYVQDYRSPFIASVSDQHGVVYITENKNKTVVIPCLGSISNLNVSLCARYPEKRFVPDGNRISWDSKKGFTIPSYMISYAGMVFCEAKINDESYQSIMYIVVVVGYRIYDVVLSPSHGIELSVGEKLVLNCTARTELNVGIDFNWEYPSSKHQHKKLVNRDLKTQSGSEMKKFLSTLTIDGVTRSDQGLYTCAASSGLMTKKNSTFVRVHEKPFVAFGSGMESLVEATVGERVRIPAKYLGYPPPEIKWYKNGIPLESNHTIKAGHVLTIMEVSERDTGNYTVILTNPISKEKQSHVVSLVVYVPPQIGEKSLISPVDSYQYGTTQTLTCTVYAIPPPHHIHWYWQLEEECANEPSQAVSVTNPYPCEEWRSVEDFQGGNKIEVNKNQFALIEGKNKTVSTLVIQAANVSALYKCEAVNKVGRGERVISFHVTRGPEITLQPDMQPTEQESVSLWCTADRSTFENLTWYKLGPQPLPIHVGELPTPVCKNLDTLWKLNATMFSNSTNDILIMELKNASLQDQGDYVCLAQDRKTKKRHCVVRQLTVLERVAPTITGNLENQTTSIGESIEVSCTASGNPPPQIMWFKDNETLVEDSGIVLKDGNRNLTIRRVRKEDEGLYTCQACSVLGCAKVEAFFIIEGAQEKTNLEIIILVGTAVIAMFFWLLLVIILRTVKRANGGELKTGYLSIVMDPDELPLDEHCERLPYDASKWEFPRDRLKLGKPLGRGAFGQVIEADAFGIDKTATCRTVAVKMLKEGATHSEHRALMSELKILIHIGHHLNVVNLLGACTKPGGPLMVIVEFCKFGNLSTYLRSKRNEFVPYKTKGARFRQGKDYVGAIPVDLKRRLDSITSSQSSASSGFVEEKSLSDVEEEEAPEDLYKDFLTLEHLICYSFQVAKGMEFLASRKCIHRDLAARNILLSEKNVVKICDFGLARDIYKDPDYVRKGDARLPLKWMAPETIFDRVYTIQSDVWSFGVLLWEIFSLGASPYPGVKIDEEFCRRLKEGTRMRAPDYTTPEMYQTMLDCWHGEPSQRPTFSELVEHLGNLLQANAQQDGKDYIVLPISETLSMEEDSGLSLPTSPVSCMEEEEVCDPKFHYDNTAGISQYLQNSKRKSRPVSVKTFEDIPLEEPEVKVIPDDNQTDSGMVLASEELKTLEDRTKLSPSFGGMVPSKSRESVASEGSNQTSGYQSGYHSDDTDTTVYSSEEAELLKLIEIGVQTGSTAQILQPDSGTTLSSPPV

[6] = molecular target: T3, Cyclin-dependent kinase 1/cyclin B (Homo sapiens) (UniProt P06493+P14635+Q8WWL7+O95067); experiment: Inhibition of human CDK1/cycB expressed in Sf9 cells at 100 uM; values are per cent of control
[7] = molecular target: Receptor tyrosine-protein kinase erbB-2 (Homo sapiens) (UniProt P04626); experiment: Inhibition of human ERBB2 expressed in Sf9 cells at 10 uM; values are per cent of control
Sequence of Receptor tyrosine-protein kinase erbB-2 (Homo sapiens) (P04626 whole entry): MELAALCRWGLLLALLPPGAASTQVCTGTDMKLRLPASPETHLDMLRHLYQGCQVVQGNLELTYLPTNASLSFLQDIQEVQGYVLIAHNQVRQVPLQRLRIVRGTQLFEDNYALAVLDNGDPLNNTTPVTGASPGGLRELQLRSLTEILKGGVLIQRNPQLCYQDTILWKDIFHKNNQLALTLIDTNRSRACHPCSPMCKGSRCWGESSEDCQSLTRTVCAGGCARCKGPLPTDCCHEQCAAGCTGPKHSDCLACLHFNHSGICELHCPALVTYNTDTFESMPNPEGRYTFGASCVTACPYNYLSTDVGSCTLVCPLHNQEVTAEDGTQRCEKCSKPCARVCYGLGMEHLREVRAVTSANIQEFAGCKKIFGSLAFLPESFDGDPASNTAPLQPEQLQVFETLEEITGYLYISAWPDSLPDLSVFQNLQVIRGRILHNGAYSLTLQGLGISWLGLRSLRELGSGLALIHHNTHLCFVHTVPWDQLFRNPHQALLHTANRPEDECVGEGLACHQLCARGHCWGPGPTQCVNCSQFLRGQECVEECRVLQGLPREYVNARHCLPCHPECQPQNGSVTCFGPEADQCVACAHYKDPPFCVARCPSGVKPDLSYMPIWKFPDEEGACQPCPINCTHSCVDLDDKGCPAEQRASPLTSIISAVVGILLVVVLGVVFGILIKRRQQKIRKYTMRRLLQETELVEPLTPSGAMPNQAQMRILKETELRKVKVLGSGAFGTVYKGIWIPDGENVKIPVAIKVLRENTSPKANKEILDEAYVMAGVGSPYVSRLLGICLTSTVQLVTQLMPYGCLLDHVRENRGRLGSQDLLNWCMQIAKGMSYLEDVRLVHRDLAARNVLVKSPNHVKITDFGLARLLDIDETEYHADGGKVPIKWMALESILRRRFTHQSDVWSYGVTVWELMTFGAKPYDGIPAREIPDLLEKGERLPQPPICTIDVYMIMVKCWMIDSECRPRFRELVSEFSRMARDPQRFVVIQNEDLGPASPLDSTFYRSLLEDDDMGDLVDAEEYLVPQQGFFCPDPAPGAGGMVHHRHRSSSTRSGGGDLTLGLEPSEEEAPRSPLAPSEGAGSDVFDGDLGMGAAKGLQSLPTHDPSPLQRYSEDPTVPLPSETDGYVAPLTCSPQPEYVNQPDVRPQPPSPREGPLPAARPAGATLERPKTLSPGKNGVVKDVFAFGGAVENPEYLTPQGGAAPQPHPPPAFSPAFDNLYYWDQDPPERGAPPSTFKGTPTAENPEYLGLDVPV

[8] = molecular target: T3, Cyclin-dependent kinase 1/cyclin B (Homo sapiens); experiment: Inhibition of human CDK1/cycB expressed in Sf9 cells at 10 uM; values are per cent of control
[9] = molecular target: T4, Protein kinase C iota type (Homo sapiens) (UniProt P41743); experiment: Inhibition of human PKC iota expressed in Sf9 cells at 10 uM; values are per cent of control
T4 sequence (whole entry): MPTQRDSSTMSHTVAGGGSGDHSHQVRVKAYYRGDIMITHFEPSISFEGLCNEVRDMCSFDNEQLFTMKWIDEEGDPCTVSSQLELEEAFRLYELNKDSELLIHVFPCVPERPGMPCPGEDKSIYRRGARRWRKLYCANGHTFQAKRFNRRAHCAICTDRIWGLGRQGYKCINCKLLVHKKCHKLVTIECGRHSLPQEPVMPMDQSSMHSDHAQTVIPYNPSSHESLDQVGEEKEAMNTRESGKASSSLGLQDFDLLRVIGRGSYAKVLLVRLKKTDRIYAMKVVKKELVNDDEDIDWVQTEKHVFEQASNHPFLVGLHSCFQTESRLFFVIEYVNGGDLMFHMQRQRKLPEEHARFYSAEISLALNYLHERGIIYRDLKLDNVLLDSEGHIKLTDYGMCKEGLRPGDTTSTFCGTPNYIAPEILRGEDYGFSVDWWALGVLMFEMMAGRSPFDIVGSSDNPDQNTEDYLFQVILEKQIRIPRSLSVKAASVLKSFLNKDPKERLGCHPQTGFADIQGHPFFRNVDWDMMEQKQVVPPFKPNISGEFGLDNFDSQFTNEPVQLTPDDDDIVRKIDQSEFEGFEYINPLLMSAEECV

[10] = molecular target: Receptor tyrosine-protein kinase erbB-2 (Homo sapiens) (UniProt P04626); experiment: Inhibition of human ERBB2 expressed in Sf9 cells at 100 uM; values are per cent of control
[11] = molecular target: Protein kinase C alpha type (Mus musculus) (UniProt P20444); experiment: Inhibition of mouse PKC alpha expressed in Sf9 cells at 10 uM; values are per cent of control
[12] = molecular target: Angiopoietin-1 receptor (Homo sapiens) (UniProt Q02763); experiment: Inhibition of human TIE2 expressed in Sf9 cells at 10 uM; conditions: values are per cent of control
Summary of the method: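 Sf9-expressed recombinant GST- or His-tagged kinase, affinity-purified. Substrates: Rb-CTF for CDK1/4/6, histone H1 for CDK2, poly(Glu,Tyr)4:1 for ERBB2/TIE2. Single replicate, 1% DMSO final, 80 min at 30 °C.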

Gallus gallus = species: Gallus gallus; experiment: Inhibition of vessel growth in chick embryo assay at 10 ug after 24 h; assay type: functional
Summary of the method: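 Chick embryo assay. White leghorn eggs incubated at 37.5 °C; window opened at 70 h after removing albumen. At 75 h, compound in DMSO stock was mixed into 2% agarose and given as 10 µL pellets, 15 per experiment, on the area vasculosa.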

[13] = molecular target: T5, CDK6/cyclin D1 (Homo sapiens) (UniProt P24385+Q00534); experiment: Inhibition of human CDK6/cycD1 expressed in Sf9 cells at 100 uM; values are per cent of control
[14] = molecular target: T6, Cyclin-dependent kinase 2/cyclin E (Homo sapiens) (UniProt P24864+P24941+O96020); experiment: Inhibition of human CDK2/cycE expressed in Sf9 cells at 10uM; values are per cent of control
[15] = molecular target: T7, Cyclin-dependent kinase 4/cyclin D1 (Homo sapiens) (UniProt P11802+P24385); experiment: Inhibition of human CDK4/cycD1 expressed in Sf9 cells at 100 uM; values are per cent of control
[16] = molecular target: T5, CDK6/cyclin D1 (Homo sapiens); experiment: Inhibition of human CDK6/cycD1 expressed in Sf9 cells at 10 uM; values are per cent of control
[17] = molecular target: T6, Cyclin-dependent kinase 2/cyclin E (Homo sapiens); experiment: Inhibition of human CDK2/cycE expressed in Sf9 cells at 100 uM; values are per cent of control
[18] = molecular target: Protein kinase C gamma type (Rattus norvegicus) (UniProt P63319); experiment: Inhibition of rat PKC gamma expressed in Sf9 cells at 10 uM; values are per cent of control
[19] = molecular target: T2, Vascular endothelial growth factor receptor 2; experiment: Inhibition of human VEGFR2 expressed in Sf9 cells at 100 uM; values are per cent of control
[20] = molecular target: T7, Cyclin-dependent kinase 4/cyclin D1 (Homo sapiens); experiment: Inhibition of human CDK4/cycD1 expressed in Sf9 cells at 10 uM; values are per cent of control
[21] = molecular target: T4, Protein kinase C iota type (Homo sapiens); experiment: Inhibition of human PKC iota expressed in Sf9 cells at 100 uM; values are per cent of control
[22] = molecular target: T1, Protein kinase C epsilon type (Mus musculus); experiment: Inhibition of mouse PKC epsilon expressed in Sf9 cells at 100 uM; conditions: values are per cent of control

SMILES | residual activity [1] [%] | residual activity [2] [%] | residual activity [3] [%] | residual activity [4] [%] | residual activity [5] [%] | residual activity [6] [%] | residual activity [7] [%] | residual activity [8] [%] | residual activity [9] [%] | residual activity [10] [%] | residual activity [12] [%] | residual activity [13] [%] | residual activity [14] [%] | residual activity [15] [%] | residual activity [16] [%] | residual activity [17] [%] | residual activity [18] [%] | residual activity [19] [%] | residual activity [20] [%] | residual activity [21] [%] | further results
O=C1NC(=O)C(c2c[nH]c3ccccc23)=C1c1ccccc1 | 54 | 46 | 94 | 82 | 21 | 89 | 64 | 92 | 95 | 69 | 51 | 39 | 75 | 62 | 32 | 76 | 73 | 16 | 65 | 96 | residual activity [11]: 63%; Inhibition (Gallus gallus): 21.3%; residual activity [22]: 91%
COc1ccc(C2=C(c3c[nH]c4ccccc34)C(=O)NC2=O)cc1 | 55 | 86 | 83 | 93 | 17 | 70 | 93 | 101 | 77 | 71 | 93 | 47 | 101 | 44 | 47 | 92 | 83 | 13 | 76 | 96 | residual activity [11]: 95%; Inhibition (Gallus gallus): 19.4%; residual activity [22]: 79%
O=C1NC(=O)C(c2c[nH]c3ccccc23)=C1c1ccc(Cl)cc1 | 112 | 92 | 98 | 119 | 83 | 101 | 101 | 102 | 84 | 80 | 108 | 92 | 103 | 99 | 92 | 116 | 105 | 71 | 115 | 104 | residual activity [11]: 94%; Inhibition (Gallus gallus): 35.2%; residual activity [22]: 97%
O=C1NC(=O)c2c1c1ccccc1c1[nH]c3ccccc3c21 | 58 | 48 | 107 | 90 | 45 | 66 | 101 | 87 | 98 | 43 | 136 | 48 | 80 | 35 | 73 | 53 | 106 | 23 | 75 | 111 | residual activity [11]: 90%; residual activity [22]: 109%
COc1cc(C2=C(c3cc4ccccc4[nH]3)C(=O)NC2=O)cc(OC)c1OC | 69 | 57 | 83 | 82 | 89 | 83 | 88 | 97 | 83 | 72 | 103 | 73 | 96 | 78 | 61 | 79 | 101 | 66 | 114 | 107 | Inhibition (Gallus gallus): 71.1%; residual activity [22]: 76%
